Measured values taken from ChEMBL document CHEMBL4196197, “Irilone from Red Clover ( Trifolium pratense) Potentiates Progesterone Signaling” (J Nat Prod, 2018).
Active and inactive are the calls of the source. The calls are words filed in the database; no cut-off is given here.

Assays:
[1] = biological target: T1, Progesterone receptor (Homo sapiens) (UniProt P06401); test: Agonist activity at PR-b (unknown origin) expressed in Ishikawa cells assessed as increase in PRE activity at 1 to 50 uM after 24 hrs in absence of progesterone by luciferase reporter gene based luminescence assay; assay type: cell-based
T1 sequence (whole entry): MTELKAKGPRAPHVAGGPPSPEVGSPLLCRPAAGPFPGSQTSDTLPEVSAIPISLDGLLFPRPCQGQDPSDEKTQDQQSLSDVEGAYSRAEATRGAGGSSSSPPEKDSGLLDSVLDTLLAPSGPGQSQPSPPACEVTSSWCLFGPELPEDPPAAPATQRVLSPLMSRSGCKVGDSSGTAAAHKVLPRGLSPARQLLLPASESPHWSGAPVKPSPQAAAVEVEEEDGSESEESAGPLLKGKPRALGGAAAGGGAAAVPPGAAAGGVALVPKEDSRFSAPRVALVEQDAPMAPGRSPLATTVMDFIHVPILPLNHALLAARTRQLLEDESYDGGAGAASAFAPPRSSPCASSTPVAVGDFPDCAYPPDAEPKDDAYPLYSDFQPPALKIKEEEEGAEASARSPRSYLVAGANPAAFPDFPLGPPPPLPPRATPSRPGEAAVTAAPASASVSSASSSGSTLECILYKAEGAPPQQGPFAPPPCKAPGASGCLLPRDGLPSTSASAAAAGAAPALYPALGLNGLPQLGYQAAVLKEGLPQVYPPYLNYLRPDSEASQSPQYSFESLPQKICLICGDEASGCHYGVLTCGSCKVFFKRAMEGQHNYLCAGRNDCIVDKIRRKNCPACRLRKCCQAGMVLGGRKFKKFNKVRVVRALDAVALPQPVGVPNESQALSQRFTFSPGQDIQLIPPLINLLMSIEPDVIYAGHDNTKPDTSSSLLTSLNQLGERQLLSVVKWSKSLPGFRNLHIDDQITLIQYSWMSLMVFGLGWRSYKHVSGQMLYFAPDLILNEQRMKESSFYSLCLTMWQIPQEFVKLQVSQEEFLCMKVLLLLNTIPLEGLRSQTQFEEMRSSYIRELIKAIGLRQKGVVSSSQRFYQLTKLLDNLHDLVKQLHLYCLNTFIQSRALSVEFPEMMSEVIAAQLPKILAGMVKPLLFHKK
In short: (§1)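 Ishikawa cells stably expressing CMV-driven PR-B, kept in phenol red-free DMEM/F12 with 5% charcoal-stripped FBS plus G418/hygromycin. Seeded 40,000/well in steroid-free medium. Next day transfected with PRE/Luc plus CMV-β-galactosidase (LT1). Compounds were added without progesterone for 24 h, then lysed and frozen at −80 °C. Luciferase (mean of first six RLU reads) normalized to β-gal, then to DMSO control, n≥3.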

Progesterone receptor = biological target: T2, Progesterone receptor (Homo sapiens, UniProt P06401); test: Induction of PR-b degradation in human Ishikawa cells up to 50 uM after 24 hrs by Western blot analysis; assay type: cell-based
T2 sequence (P06401 whole entry): T1 sequence (whole entry)
In short: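 Ishikawa PR-B cells in steroid-free medium treated with 0, 25 or 50 μM for 24 h. RIPA lysates with protease/phosphatase inhibitors, 25 μg protein by SDS-PAGE onto nitrocellulose. Blocked in 5% milk, probed overnight with anti-PR (H-190, 1:500) and β-actin (1:1000), anti-rabbit secondary, chemiluminescent detection.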

[2] = biological target: T1, Progesterone receptor (Homo sapiens); test: Agonist activity at PR-b (unknown origin) expressed in Ishikawa cells assessed as increase in PRE activity at 50 uM after 24 hrs by luciferase reporter gene based luminescence assay (reference value: 25.7); assay type: cell-based; in short: as §1
[3] = biological target: T1, Progesterone receptor (Homo sapiens); test: Agonist activity at PR-b (unknown origin) expressed in Ishikawa cells assessed as increase in progesterone-induced PRE activity at 25 uM after 24 hrs by luciferase reporter gene based luminescence assay relative to control; assay type: cell-based
In short: (§2)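 PRE/Luc transactivation in Ishikawa cells stably expressing PR-B under CMV, seeded 40,000/well in steroid-free phenol red-free medium with charcoal-stripped FBS. Next day co-transfected with PRE/Luc and CMV-β-galactosidase. Compounds were given together with 100 nM progesterone for 24 h. Luciferase, averaged over the first six RLU reads, normalized to β-gal and then to control; n≥3.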

PEO1 [4] = test: Antiproliferative activity against human PEO1 cells at 1 to 50 uM after 5 days by SRB assay; assay type: functional, cell-based
In short: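 PEO1 cells (RPMI, 10% FBS, glutamine, pyruvate) seeded at 1,000/well in steroid-free medium, one plate fixed at 2 h as day 0. Compounds at 1–50 μM, alone without progesterone, for 5 days. Fixed with 20% TCA at 4 °C, stained with 0.4% SRB in 1% acetic acid, dissolved in 10 mM Tris, A505. Day 5 normalized to day 0; n≥3.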

[5] = biological target: T1, Progesterone receptor (Homo sapiens); test: Agonist activity at PR-b (unknown origin) expressed in Ishikawa cells assessed as increase in progesterone-induced PRE activity at 50 uM after 24 hrs by luciferase reporter gene based luminescence assay relative to control; assay type: cell-based; in short: as §2
PEO1 [6] = test: Antiproliferative activity against human PEO1 cells at 25 to 50 uM after 5 days by SRB assay; assay type: functional, cell-based
In short: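 SRB growth assay in PEO1 cells: 1,000 cells/well in steroid-free medium, day-0 plate TCA-fixed 2 h after seeding. Compound was given together with 100 nM progesterone for five days, then cells TCA-fixed, SRB-stained, dye solubilized in 10 mM Tris, absorbance at 505 nm. Day-5 values normalized to day 0; n≥3.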

PEO1 [7] = test: Antiproliferative activity against human PEO1 cells at 0.001 to 10 uM after 5 days by SRB assay; assay type: functional, cell-based
In short: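 PEO1 cells kept in RPMI with 2 mM glutamine, 2 mM sodium pyruvate and 10% FBS; seeded at 1,000 cells/well in steroid-free medium. A day-0 plate was fixed with 20% TCA 2 h after seeding; the second plate was treated for 5 days, then fixed. SRB stain (0.4% in 1% acetic acid), dissolved in 10 mM Tris, A505; day 5 normalized to day 0; n≥3.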

[8] = biological target: T1, Progesterone receptor (Homo sapiens); test: Agonist activity at PR-b (unknown origin) expressed in Ishikawa cells assessed as increase in progesterone-induced PRE activity at 1 uM after 24 hrs by luciferase reporter gene based luminescence assay; assay type: cell-based; in short: as §2
[9] = biological target: T1, Progesterone receptor (Homo sapiens); test: Antagonist activity at PR-b (unknown origin) expressed in Ishikawa cells assessed as inhibition of progesterone-induced PRE activity at >= 25 uM after 24 hrs by luciferase reporter gene based luminescence assay; assay type: cell-based; in short: as §2
[10] = biological target: T1, Progesterone receptor (Homo sapiens); test: Antagonist activity at PR-b (unknown origin) expressed in Ishikawa cells assessed as inhibition of progesterone-induced PRE activity at 50 uM after 24 hrs by luciferase reporter gene based luminescence assay; assay type: cell-based; in short: as §2
[11] = biological target: T1, Progesterone receptor (Homo sapiens); test: Antagonist activity at PR-b (unknown origin) expressed in Ishikawa cells assessed as inhibition of basal PRE activity at 50 uM after 24 hrs in absence of progesterone by luciferase reporter gene based luminescence assay; assay type: cell-based; in short: as §1
[12] = biological target: T1, Progesterone receptor (Homo sapiens); test: Agonist activity at PR-b (unknown origin) expressed in Ishikawa cells assessed as increase in PRE activity at 1 uM after 24 hrs in absence of progesterone by luciferase reporter gene based luminescence assay; assay type: cell-based; in short: as §1
[13] = biological target: T1, Progesterone receptor (Homo sapiens); test: Antagonist activity at PR-b (unknown origin) expressed in Ishikawa cells assessed as inhibition of basal PRE activity at 25 to 50 uM after 24 hrs in absence of progesterone by luciferase reporter gene based luminescence assay; assay type: cell-based; in short: as §1

Compound	Activity (Progesterone receptor)	Activity [8]	inhibition [9]	inhibition [10]	inhibition [11]	also measured
O=c1c(-c2ccc(O)cc2)coc2cc3c(c(O)c12)OCO3	Not Active	–	–	–	–	Activity [1]: inactive; fold change (FC) [2]: 48.4; Activity [3]: 138%; Activity (PEO1 [4]): inactive; Activity [5]: 151%; Activity (PEO1 [6]): Active
CC(=O)[C@H]1CC[C@H]2[C@@H]3CCC4=CC(=O)CC[C@]4(C)[C@H]3CC[C@]12C	–	–	–	–	–	Activity (PEO1 [7]): inactive
COc1ccc(-c2coc3cc(O)cc(O)c3c2=O)cc1 [BIOCHANIN]	Not Active	Active	Active	> 90%	Active	Activity [12]: 55%
COc1ccc(-c2coc3cc(O)ccc3c2=O)cc1 [FORMONONETIN]	Not Active	57%	Active	> 90%	Active	–
COc1cc(O)c2c(=O)c(-c3ccc(O)cc3)coc2c1 [PRUNETIN]	Not Active	–	Active	> 90%	–	inhibition [13]: Active
